The source of these data is ChEMBL document CHEMBL1125672, “2-acetylpyridine thiosemicarbazones. 13. Derivatives with antifilarial activity” (1991).

Assay [1] has as its system Acanthocheilonema viteae. Description: anti-filarial Activity was measured against Acanthocheilonema viteae in jirds at 12.5 mg/kg/day(5 days) dose. Type of assay: functional. The method, boiled down: (§1)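 Jirds with established B. pahangi or A. viteae infections were given drug once daily for 5 days by subcutaneous injection, at the maximum tolerated dose and, where supply allowed, graded lower doses. Tolerance was first checked in noninfected jirds with a single 200 mg/kg oral or subcutaneous dose, watching 72 h for excessive weight loss or death. Macrofilarial suppression was the read-out.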

Assay [2] has as its system Acanthocheilonema viteae. Description: anti-filarial Activity was measured against Acanthocheilonema viteae in jirds at 25 mg/kg/day(5 days) dose. Type of assay: functional. The method, boiled down:
as §1

Assay [3] relates to Brugia pahangi. Description: anti-filarial Activity was measured against Brugia pahangi in jirds at 25 mg/kg/day(5 days) dose. Type of assay: functional. Summed up: as §1
Assay [4] concerns Onchocerca gutturosa. Description: Mean motility score for treated Onchocerca gutturosa involving LLCMK2 feeder cells at a concentration of 3.05*10e-8 M at 2 h. Type of assay: functional. The note with it: in the assay text read “3.05*10e-9 M” for “3.05*10e-8 M”. Summed up:
(§2)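 One male O. gutturosa per well over LLCMK2 feeder cells in MEM with 10% heat-inactivated FCS, antibiotics and bicarbonate, 5% CO2; compound introduced in DMSO (≤0.016%, equal DMSO in controls). Motility scored 0 (immotile) to 10 (maximal control activity) every 30 min to 4.5 h, then at 1, 2, 3, 4 and 7 days.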

The subject of assay [5] is Onchocerca gutturosa. Description: Mean motility score for treated Onchocerca gutturosa involving LLCMK2 feeder cells at a concentration of 3.05*10e-8 M at 2.5 h. Type of assay: functional. The conditions noted are these: in the assay text read “3.05*10e-9 M” for “3.05*10e-8 M”. Summed up: as §2
In assay [6] the test system is Onchocerca gutturosa. Description: Colorimetric quantification of male Onchocerca gutturosa viability, expressed as % inhibition of formazan formation at 3.05*10e-9 M conc. by using tetrazolium Dye MTT assay. Type of assay: functional. Summed up: (§3)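 Single intact male O. gutturosa, cultured with LLCMK2 feeder cells in MEM + 10% heat-inactivated FCS (5% CO2), drug added from DMSO (≤0.016% DMSO in controls). MTT read after 168 h: worm in 0.5 mg/mL MTT, 30 min at 36.5 °C, formazan solubilized in DMSO 1 h at room temperature, absorbance 490 nm vs DMSO blank.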
(In general: Formazan colour is commonly taken as a measure of viable cells.)

Assay [7] relates to Onchocerca gutturosa. Description: Colorimetric quantification of male Onchocerca gutturosa viability, expressed as % inhibition of formazan formation at 4.88*10e-8M conc. by using tetrazolium Dye MTT assay. Type of assay: functional. Summed up: as §3
Assay [8] relates to Onchocerca gutturosa. Description: Mean motility score for treated Onchocerca gutturosa involving LLCMK2 feeder cells at a concentration of 4.88*10e-8M at 1.5 h. Type of assay: functional. Summed up:
(§4)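 Single male O. gutturosa worms (obtained following abattoir slaughter) per well in Eagle's MEM with 10% heat-inactivated fetal calf serum, penicillin, streptomycin, amphotericin B and bicarbonate, over LLCMK2 feeder cells, 5% CO2 in air. Drug dissolved in DMSO; controls received matched DMSO ≤0.016%. Motility scored 0 (immotile) to 10 (maximum control activity) every 30 min to 4.5 h, then days 1, 2, 3, 4, 7.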

The test system of assay [9] is Onchocerca gutturosa. Description: Mean motility score for treated Onchocerca gutturosa involving LLCMK2 feeder cells at a concentration of 4.88*10e-8M at 3 h. Type of assay: functional. The method, boiled down:
as §4

The subject of assay [10] is Onchocerca gutturosa. Description: Mean motility score for treated Onchocerca gutturosa involving LLCMK2 feeder cells at a concentration of 5*10e-5 M at 0.5 h. Type of assay: functional. The method, boiled down: as §4
The test system of assay [11] is Onchocerca gutturosa. Description: Mean motility score for treated Onchocerca gutturosa involving LLCMK2 feeder cells at a concentration of 5*10e-5 M at 3 h. Type of assay: functional. Summed up:
as §4

Assay [12] deals with Onchocerca gutturosa. Description: Mean motility score for treated Onchocerca gutturosa involving LLCMK2 feeder cells at a concentration of 5*10e-5 M at 4 h. Type of assay: functional. Summed up: as §4
Assay [13] concerns Onchocerca gutturosa. Description: Mean motility score for treated Onchocerca gutturosa involving LLCMK2 feeder cells at a concentration of 3.1*10e-6 M at 72 h. Type of assay: functional. The method, boiled down: as §4
The subject of assay [14] is Onchocerca gutturosa. Description: Mean motility score for treated Onchocerca gutturosa involving LLCMK2 feeder cells at a concentration of 3.05*10e-9 M at 168 h. Type of assay: functional. The method, boiled down:
as §4

In assay [15] the test system is Onchocerca gutturosa. Description: Mean motility score for treated Onchocerca gutturosa involving LLCMK2 feeder cells at a concentration of 3.05*10e-9 M at 24 h. Type of assay: functional. Summed up: as §4
Assay [16] has as its system Onchocerca gutturosa. Description: Mean motility score for treated Onchocerca gutturosa involving LLCMK2 feeder cells at a concentration of 3.05*10e-9 M at 3.5 h. Type of assay: functional. The method, boiled down:
as §4

Assay [17] concerns Onchocerca gutturosa. Description: Mean motility score for treated Onchocerca gutturosa involving LLCMK2 feeder cells at a concentration of 3.1*10e-6 M at 0.5 h. Type of assay: functional. The method, boiled down: as §4
The subject of assay [18] is Onchocerca gutturosa. Description: Mean motility score for treated Onchocerca gutturosa involving LLCMK2 feeder cells at a concentration of 3.1*10e-6 M at 1.5 h. Type of assay: functional. Summed up: as §4
The test system of assay [19] is Onchocerca gutturosa. Description: Mean motility score for treated Onchocerca gutturosa involving LLCMK2 feeder cells at a concentration of 3.1*10e-6 M at 3 h. Type of assay: functional. Summed up:
as §4

Assay [20] concerns Onchocerca volvulus. Description: Mean motility score for treated Onchocerca volvulus excluding LLCMK2 feeder cells at a concentration of 5*10e-5 M at 0.5 h.
Assay [21] relates to Onchocerca volvulus. Description: Mean motility score for treated Onchocerca volvulus excluding LLCMK2 feeder cells at a concentration of 3.1*10e-6 M at 2 h.
In assay [22] the test system is Onchocerca volvulus. Description: Mean motility score for treated Onchocerca volvulus excluding LLCMK2 feeder cells at a concentration of 3.1*10e-6 M at 72 h.
Assay [23] deals with Onchocerca volvulus. Description: Mean motility score for treated Onchocerca volvulus excluding LLCMK2 feeder cells at a concentration of 3.1*10e-6 M at 1.5 h.
The test system of assay [24] is Onchocerca volvulus. Description: Mean motility score for treated Onchocerca volvulus excluding LLCMK2 feeder cells at a concentration of 3.1*10e-6 M at 0.5 h.
Assay [25] relates to Acanthocheilonema viteae. Description: anti-filarial Activity was measured against Acanthocheilonema viteae in jirds at 100 mg/kg/day(5 days) dose. Type of assay: functional. Summed up: as §1
In assay [26] the test system is Onchocerca volvulus. Description: Colorimetric quantification of male Onchocerca volvulus viability, expressed as % inhibition of formazan formation at 5*10e-5 M conc. by using tetrazolium Dye MTT assay. Type of assay: functional. The method, boiled down:
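Male O. volvulus dissected from human nodules within 24 h (kept in medium on ice), cultured without feeder cells in medium with 10% serum; drug from DMSO stock. MTT after 96 h: single worm, 0.5 mg/mL MTT, 30 min at 36.5 °C, formazan dissolved in DMSO 1 h at room temperature, absorbance 490 nm against DMSO blank.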

Assay [27] deals with Onchocerca gutturosa. Description: Mean motility score for treated Onchocerca gutturosa involving LLCMK2 feeder cells at a concentration of 1.21*10e-8M at 0.5 h. Type of assay: functional. The method, boiled down:
as §2

Assay [28] relates to Onchocerca gutturosa. Description: Mean motility score for treated Onchocerca gutturosa involving LLCMK2 feeder cells at a concentration of 1.21*10e-8M at 168 h. Type of assay: functional. The method, boiled down: as §2
Assay [29] deals with Onchocerca gutturosa. Description: Mean motility score for treated Onchocerca gutturosa involving LLCMK2 feeder cells at a concentration of 1.94*10e-7M at 0.5 h. Type of assay: functional. Summed up: as §2
For assay [30], the system named is Onchocerca gutturosa. Description: Mean motility score for treated Onchocerca gutturosa involving LLCMK2 feeder cells at a concentration of 1.94*10e-7M at 2 h. Type of assay: functional. The method, boiled down: as §2
The subject of assay [31] is Onchocerca gutturosa. Description: Mean motility score for treated Onchocerca gutturosa involving LLCMK2 feeder cells at a concentration of 1.94*10e-7M at 72 h. Type of assay: functional. The method, boiled down:
as §2

The structures appear in SMILES notation.

For the molecule `C/C(=N\NC(=S)N1CCCCCC1)c1ccccn1`, the Suppression in assay [1] is on record as -16%; in assay [2], 100%; in [3], 84%. Moreover, the Motility in [4] turned out to be 9.8; in [5], 8.3; in assay [8], 8.5; in assay [9] it was 9; in assay [10] it was 6; in assay [11], 2.2. For the same molecule, the Motility in assay [12] was found to be 1.5; in [13], 0; in assay [14], 3.5; in [15] it was 9.3; in assay [16] it was 8.3; in assay [17], 9.5. Also, the Motility in [18] turned out to be 9.8; in assay [19], 9.3; in [20], 8; in [21], 6.6; in [22], 1; in assay [23], 6.4. This molecule gave a Motility in assay [24] of 6.6. The Inhibition (as a rule, the percentage by which the read-out fell short of the control) worked out at 19.5% in assay [6] and 31.7% in assay [7].

As for `C/C(=N\NC(S)=Nc1ccccc1N)c1ccccn1`, the Suppression in assay [25] came to 100%; in assay [1] it was 28%; in [2], 94%; in assay [3], 100%. In [26], this molecule yielded an Inhibition of 53.8%. The Motility is 10 in assay [10]; 9.3 in assay [11]; 9.5 in assay [12]; 9 in [27]; 1 in assay [28]; 4.5 in [14]. The Motility in assay [15] is reported as 7.3; in assay [16], 7.3; in assay [29] it was 9.8; in assay [30], 9; in assay [31], 1.5; in assay [20], 5. Also, the Motility is recorded as 6 in [21], 1.2 in [22], 4.4 in assay [23] and 8 in [24].
